ChEMBL document CHEMBL3244241, “Synthesis of cephalotaxine esters and correlation of their structures with antitumor activity” (J Med Chem, 1977)
Calls of active or inactive are those of the source. The rule behind the calls is not given here.

Assays:
P388 [1] = assay: Antitumor activity against mouse P388 cells allografted in DBA/2 mouse assessed as host survival at 9 mg/kg/day, ip for 9 days compound administered through water+alcohol vehicle relative to control; format: functional; conditions: route intraperitoneal
Procedure, shortened: (§1)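 P388 lymphocytic leukemia in DBA/2 mice. Dosing was one intraperitoneal injection per day for 9 days in the vehicle stated. […] Duplicate tests were run for some doses.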

P388 [2] = assay: Antitumor activity against mouse P388 cells allografted in DBA/2 mouse assessed as host survival at 4 mg/kg/day, ip for 9 days compound administered through saline vehicle relative to control; format: functional; conditions: route intraperitoneal; procedure, shortened: as §1
Mus musculus [3] = assay: Toxicity in DBA/2 mouse allografted with mouse P388 cells assessed as change in body weight at 9 mg/kg/day, ip for 9 days compound administered through water+alcohol vehicle; format: organism-based; parameters: route intraperitoneal; conditions: in vivo, 216 h
Mus musculus [4] = assay: Toxicity in DBA/2 mouse allografted with mouse P388 cells assessed as change in body weight at 4 mg/kg/day, ip for 9 days compound administered through saline vehicle; format: organism-based; parameters: route intraperitoneal; conditions: in vivo, 216 h
P388 [5] = assay: Antitumor activity against mouse P388 cells allografted in ip dosed DBA/2 mouse administered for 9 days; format: functional, organism-based
Procedure, shortened: (§2)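 P388 lymphocytic leukemia in DBA/2 mice; one intraperitoneal injection per day for 9 days. […] Injection vehicles were water + alcohol, saline + Tween 80, or aqueous 0.5% citric acid. Some tests were duplicated, and 30-day cures were recorded.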

P388 [6] = assay: Antitumor activity against mouse P388 cells allografted in DBA/2 mouse assessed as host survival at 80 mg/kg/day, ip for 9 days compound administered through water+alcohol+acetone vehicle relative to control; format: functional; conditions: route intraperitoneal; procedure, shortened: as §1
Mus musculus [7] = assay: Toxicity in DBA/2 mouse allografted with mouse P388 cells assessed as change in body weight at 40 mg/kg/day, ip for 9 days compound administered through water+alcohol+acetone vehicle; format: organism-based; parameters: route intraperitoneal; conditions: in vivo, 216 h
Procedure, shortened: (§3)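 DBA/2 mice bearing P388 lymphocytic leukemia received one intraperitoneal injection per day for 9 days, given in the vehicle named for each test (water/alcohol-based, saline or saline + Tween 80). Toxicity was noted during dosing alongside survival scoring (T/C, treated versus control mean survival time).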

P388 [8] = assay: Antitumor activity against mouse P388 cells allografted in DBA/2 mouse assessed as host survival at 20 mg/kg/day, ip for 9 days compound administered through water+alcohol+acetone vehicle relative to control; format: functional; conditions: route intraperitoneal; procedure, shortened: as §1
P388 [9] = assay: Antitumor activity against mouse P388 cells allografted in DBA/2 mouse assessed as host survival at 4.4 mg/kg/day, ip for 9 days compound administered through water+alcohol vehicle relative to control; format: functional; conditions: route intraperitoneal; procedure, shortened: as §1
Mus musculus [10] = assay: Toxicity in DBA/2 mouse allografted with mouse P388 cells assessed as change in body weight at 20 mg/kg/day, ip for 9 days compound administered through water+alcohol+acetone vehicle; format: organism-based; parameters: route intraperitoneal; conditions: in vivo, 216 h; procedure, shortened: as §3
Mus musculus [11] = assay: Toxicity in DBA/2 mouse allografted with mouse P388 cells assessed as change in body weight at 1.9 mg/kg/day, ip for 9 days compound administered through water+alcohol vehicle; format: organism-based; parameters: route intraperitoneal; conditions: in vivo, 216 h; procedure, shortened: as §3
Mus musculus [12] = assay: Toxicity in DBA/2 mouse allografted with mouse P388 cells assessed as change in body weight at 4.4 mg/kg/day, ip for 9 days compound administered through water+alcohol vehicle; format: organism-based; parameters: route intraperitoneal; conditions: in vivo, 216 h; procedure, shortened: as §3
P388 [13] = assay: Antitumor activity against mouse P388 cells allografted in DBA/2 mouse assessed as host survival at 40 mg/kg/day, ip for 9 days compound administered through water+alcohol+acetone vehicle relative to control; format: functional; conditions: route intraperitoneal; procedure, shortened: as §1
Mus musculus [14] = assay: Toxicity in DBA/2 mouse allografted with mouse P388 cells assessed as change in body weight at 10 mg/kg/day, ip for 9 days compound administered through water+alcohol+acetone vehicle; format: organism-based; parameters: route intraperitoneal; conditions: in vivo, 216 h; procedure, shortened: as §3
Mus musculus [15] = assay: Toxicity in DBA/2 mouse allografted with mouse P388 cells assessed as change in body weight at 80 mg/kg/day, ip for 9 days compound administered through water+alcohol+acetone vehicle; format: organism-based; parameters: route intraperitoneal; conditions: in vivo, 216 h; procedure, shortened: as §3
P388 [16] = assay: Antitumor activity against mouse P388 cells allografted in DBA/2 mouse assessed as host survival at 1.9 mg/kg/day, ip for 9 days compound administered through water+alcohol vehicle relative to control; format: functional; conditions: route intraperitoneal; procedure, shortened: as §1
P388 [17] = assay: Antitumor activity against mouse P388 cells allografted in DBA/2 mouse assessed as host survival at 10 mg/kg/day, ip for 9 days compound administered through water+alcohol+acetone vehicle relative to control; format: functional; conditions: route intraperitoneal; procedure, shortened: as §1
P388 [18] = assay: Antitumor activity against mouse P388 cells allografted in DBA/2 mouse assessed as disease cure at 365 mg/kg/day, ip for 9 days compound administered through water+alcohol vehicle measured after 30 days; format: functional, organism-based; procedure, shortened: as §2
L1210 = assay: Antitumor activity against mouse L1210 cells allografted in DBA/2 mouse at 25 to 200 mg/kg; format: functional, organism-based
P388 [19] = assay: Antitumor activity against mouse P388 cells allografted in DBA/2 mouse assessed as host survival at 20 mg/kg/day, ip for 9 days compound administered through water+alcohol vehicle relative to control; format: functional; conditions: route intraperitoneal; procedure, shortened: as §1
P388 [20] = assay: Antitumor activity against mouse P388 cells allografted in DBA/2 mouse assessed as host survival at 160 mg/kg/day, ip for 9 days compound administered through water+alcohol vehicle relative to control; format: functional; conditions: route intraperitoneal; procedure, shortened: as §1
P388 [21] = assay: Antitumor activity against mouse P388 cells allografted in DBA/2 mouse assessed as host survival at 13 mg/kg/day, ip for 9 days compound administered through water+alcohol vehicle relative to control; format: functional; conditions: route intraperitoneal; procedure, shortened: as §1
P388 [22] = assay: Antitumor activity against mouse P388 cells allografted in DBA/2 mouse assessed as host survival at 20 mg/kg/day, ip for 9 days compound administered through 0.5% citric acid vehicle; format: functional, organism-based; procedure, shortened: as §2
P388 [23] = assay: Antitumor activity against mouse P388 cells allografted in DBA/2 mouse assessed as host survival at 8.8 mg/kg/day, ip for 9 days compound administered through water+alcohol vehicle relative to control; format: functional; conditions: route intraperitoneal; procedure, shortened: as §1
Mus musculus [24] = assay: Toxicity in DBA/2 mouse allografted with mouse P388 cells assessed as change in body weight at 160 mg/kg/day, ip for 9 days compound administered through water+alcohol vehicle; format: organism-based; parameters: route intraperitoneal; conditions: in vivo, 216 h; procedure, shortened: as §3
P388 [25] = assay: Antitumor activity against mouse P388 cells allografted in DBA/2 mouse assessed as host survival at 40 mg/kg/day, ip for 9 days compound administered through water+alcohol vehicle relative to control; format: functional; conditions: route intraperitoneal; procedure, shortened: as §1
Mus musculus [26] = assay: Toxicity in DBA/2 mouse allografted with mouse P388 cells assessed as change in body weight at 20 mg/kg/day, ip for 9 days compound administered through water+alcohol vehicle; format: organism-based; parameters: route intraperitoneal; conditions: in vivo, 216 h; procedure, shortened: as §3
Mus musculus [27] = assay: Toxicity in DBA/2 mouse allografted with mouse P388 cells assessed as change in body weight at 320 mg/kg/day, ip for 9 days compound administered through water+alcohol vehicle; format: organism-based; parameters: route intraperitoneal; conditions: in vivo, 216 h; procedure, shortened: as §3
P388 [28] = assay: Antitumor activity against mouse P388 cells allografted in DBA/2 mouse assessed as host survival at 80 mg/kg/day, ip for 9 days compound administered through water+alcohol vehicle relative to control; format: functional; conditions: route intraperitoneal; procedure, shortened: as §1
Mus musculus [29] = assay: Toxicity in DBA/2 mouse allografted with mouse P388 cells assessed as change in body weight at 13 mg/kg/day, ip for 9 days compound administered through water+alcohol vehicle; format: organism-based; parameters: route intraperitoneal; conditions: in vivo, 216 h; procedure, shortened: as §3
Mus musculus [30] = assay: Toxicity in DBA/2 mouse allografted with mouse P388 cells assessed as change in body weight at 80 mg/kg/day, ip for 9 days compound administered through water+alcohol vehicle; format: organism-based; parameters: route intraperitoneal; conditions: in vivo, 216 h; procedure, shortened: as §3
Mus musculus [31] = assay: Toxicity in DBA/2 mouse allografted with mouse P388 cells assessed as change in body weight at 8.8 mg/kg/day, ip for 9 days compound administered through water+alcohol vehicle; format: organism-based; parameters: route intraperitoneal; conditions: in vivo, 216 h; procedure, shortened: as §3
P388 [32] = assay: Antitumor activity against mouse P388 cells allografted in DBA/2 mouse assessed as host survival at 320 mg/kg/day, ip for 9 days compound administered through water+alcohol vehicle relative to control; format: functional; conditions: route intraperitoneal; procedure, shortened: as §1
Mus musculus [33] = assay: Toxicity in DBA/2 mouse allografted with mouse P388 cells assessed as change in body weight at 40 mg/kg/day, ip for 9 days compound administered through water+alcohol vehicle; format: organism-based; parameters: route intraperitoneal; conditions: in vivo, 216 h; procedure, shortened: as §3
P388 [34] = assay: Antitumor activity against mouse P388 cells allografted in DBA/2 mouse assessed as host survival at 20 mg/kg/day, ip for 9 days compound administered through water+acetone vehicle relative to control; format: functional; conditions: route intraperitoneal; procedure, shortened: as §1
Mus musculus [35] = assay: Toxicity in DBA/2 mouse allografted with mouse P388 cells assessed as change in body weight at 20 mg/kg/day, ip for 9 days compound administered through water+acetone vehicle; format: organism-based; parameters: route intraperitoneal; conditions: in vivo, 216 h; procedure, shortened: as §3
Mus musculus [36] = assay: Toxicity in DBA/2 mouse allografted with mouse P388 cells at >80 mg/kg/day, ip for 9 days; format: organism-based; conditions: in vivo, 216 h; procedure, shortened: as §3

## COC(=O)C[C@@](O)(CCC(C)C)C(=O)O[C@@H]1C(OC)=C[C@]23CCCN2CCc2cc4c(cc2[C@H]13)OCO4
P388 [1]
  T/C: 131%
P388 [2]
  T/C: 150%
Mus musculus [3]
  Activity: -2.2 g
Mus musculus [4]
  Activity: 0.5 g

## CCC(C)(OC(=O)OCC(Cl)(Cl)Cl)C(=O)O[C@@H]1C(OC)=C[C@]23CCCN2CCc2cc4c(cc2[C@H]13)OCO4 (some centres undefined)
P388 [5]
  Activity: inactive

## COC(=O)/C=C/C(=O)O[C@@H]1C(OC)=C[C@]23CCCN2CCc2cc4c(cc2[C@H]13)OCO4
P388 [6]
  T/C: 145%
Mus musculus [7]
  Activity: -0.9 g
P388 [8]
  T/C: 125%
P388 [9]
  T/C: 147%
Mus musculus [10]
  Activity: -1 g
Mus musculus [11]
  Activity: 0.5 g
Mus musculus [12]
  Activity: -1.5 g
P388 [13]
  T/C: 134%
Mus musculus [14]
  Activity: -1.2 g
Mus musculus [15]
  Activity: -0.7 g
P388 [16]
  T/C: 134%
P388 [17]
  T/C: 136%

## C=C(CC(=O)OC)C(=O)O[C@@H]1C(OC)=C[C@]23CCCN2CCc2cc4c(cc2[C@H]13)OCO4
P388 [18]
  Activity: Active
L1210
  Activity: inactive

## COC1=C[C@]23CCCN2CCc2cc4c(cc2[C@@H]3[C@@H]1OC(=O)OCC(Cl)(Cl)Cl)OCO4
P388 [19]
  T/C: 128%
P388 [20]
  T/C: 155%
P388 [21]
  T/C: 138%
P388 [22]
  Activity: inactive
P388 [23]
  T/C: 170%
Mus musculus [24]
  Activity: -0.9 g
P388 [25]
  T/C: 140%
Mus musculus [26]
  Activity: -2.7 g
Mus musculus [27]
  Activity: -1 g
P388 [28]
  T/C: 160%
Mus musculus [29]
  Activity: -0.5 g
Mus musculus [30]
  Activity: -1.3 g
Mus musculus [31]
  Activity: -0.3 g
P388 [32]
  T/C: 172%
Mus musculus [33]
  Activity: -0.4 g

## COC(=O)/C(=C/C(=O)O[C@@H]1C(OC)=C[C@]23CCCN2CCc2cc4c(cc2[C@H]13)OCO4)CCC(C)C
P388 [34]
  T/C: 131%
Mus musculus [35]
  Activity: 0.9 g

## COC(=O)/C=C(\C)C(=O)O[C@@H]1C(OC)=C[C@]23CCCN2CCc2cc4c(cc2[C@H]13)OCO4
P388 [5]
  Activity: inactive

## COC1=C[C@]23CCCN2CCc2cc4c(cc2[C@@H]3[C@@H]1OC(=O)[C@@H](O)c1ccccc1)OCO4
P388 [5]
  Activity: inactive
Mus musculus [36]
  Activity: Toxic
